Assay outcomes deposited in PubChem by several laboratories.
Shown are actives, neighbours in structure and some others; about 0.97% of the full set was active somewhere.
APOBEC3A inh – APOBEC3A ssDNA deaminase inhibitors, primary screen, selectivity assay for APOBEC3G inhibitor project, biochemical, FAM/TAMRA oligo cleavage fluorescence | DNA dC->dU-editing enzyme APOBEC-3A (Homo sapiens), P31941 | recombinant A3A, FAM/TAMRA ssDNA deamination fluorescence | inhibition, % at 20 µM | 330,000 compounds, 0.41% hits | AID 493011, 2011;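 active means at least 40% inhibition at 20 µM here, with at most 30% in a related deaminase screen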;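 further: plate controls were A3A with DMSO for no effect and wells lacking A3A enzyme for full effect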
Target sequence (P31941 whole entry, looked up): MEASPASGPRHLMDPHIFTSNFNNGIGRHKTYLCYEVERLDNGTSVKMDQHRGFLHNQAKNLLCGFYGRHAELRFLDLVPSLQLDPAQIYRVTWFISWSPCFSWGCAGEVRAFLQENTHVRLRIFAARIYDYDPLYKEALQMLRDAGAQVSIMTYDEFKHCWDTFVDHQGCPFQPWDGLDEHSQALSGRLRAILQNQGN
A3G deaminase – APOBEC3G DNA deaminase inhibitors, primary screen, biochemical, fluorescence, single-stranded DNA substrate, uHTS. recombinant A3G, ssDNA deamination FAM/TAMRA fluorescence. inhibition, % at 20 µM. 330,000 compounds, 0.28% hits. AID 493012, 2011;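 active means inhibition of at least 40% at 20 µM, with no more than 30% in the related APOBEC3A deaminase screen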;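 further: plate controls were DMSO wells with A3G for no effect and wells lacking A3G enzyme for full effect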
UCH37 DUB inh – inhibitors of human UCH37 deubiquitinase, primary screen, biochemical, Ub-AMC cleavage, fluorescence; Ubiquitin carboxyl-terminal hydrolase isozyme L5 (Homo sapiens), Q9Y5K5; purified proteasome/UCH37; inhibition, % (test concentration not listed); 330,000 compounds, 0.33% hits; AID 588478, 2011;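 active means mean inhibition over replicate wells above about 20%, limit read from the data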;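 further: 0% = compound-free wells with enzyme and 100% = wells lacking proteasome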
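Reagent: Ub-AMC substrate; assay system: Proteasome-associated human UCH37 deubiquitinase; controls: no-proteasome and no-compound wells; read-out: % inhibition of Ub-AMC cleavage fluorescence; timing: 30 min preincubation with enzyme, 25 min cleavage at room temperature; signal: AMC fluorescence from Ub-AMC cleavage, excitation 355 nm, emission 460 nm; buffer or medium: Tris-HCl pH 7.4 plus ovalbumin, ATP-MgCl2, DTT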
JMJD2C inh – inhibitors of GASC-1 histone demethylase, primary screen, biochemical, fluorescence, DELFIA europium; GST-JMJD2C(1-420) H3K9me3 demethylation; Lysine-specific demethylase 4C (Homo sapiens), Q9H3R0; inhibition, % at 2.35 µM; 330,000 compounds, 0.069% hits;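 active means more than half of a compound's replicate wells show inhibition beyond 50%, single wells judged on their own value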;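 further: signal counts dimethyl H3K9 product captured on neutravidin plate; 0% = median of DMSO wells and 100% = 0.3 times that DMSO median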
Target sequence (Q9H3R0 1-420 limits assumed): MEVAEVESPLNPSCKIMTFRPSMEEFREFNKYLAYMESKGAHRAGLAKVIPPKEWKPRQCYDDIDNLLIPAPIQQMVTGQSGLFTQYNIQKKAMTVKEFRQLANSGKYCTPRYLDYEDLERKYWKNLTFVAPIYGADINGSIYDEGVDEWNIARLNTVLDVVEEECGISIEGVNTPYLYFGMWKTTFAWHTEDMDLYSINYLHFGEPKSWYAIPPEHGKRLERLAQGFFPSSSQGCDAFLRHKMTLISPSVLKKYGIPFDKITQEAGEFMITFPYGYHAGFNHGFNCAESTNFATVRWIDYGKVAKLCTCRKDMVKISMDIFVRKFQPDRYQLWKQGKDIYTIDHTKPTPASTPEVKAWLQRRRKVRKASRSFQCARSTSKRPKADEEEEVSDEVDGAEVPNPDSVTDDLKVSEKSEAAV
A3A conf – APOBEC3A deaminase inhibitors, retest, confirmation, selectivity assay for APOBEC3G inhibitor project, biochemical, single concentration, fluorescence readout; shares compounds with APOBEC3A inh; recombinant A3A, ssDNA deaminase UDG fluorescence assay; inhibition, % at 20 µM; 1,400 compounds, 63% hits; AID 493151, 2011;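 active means inhibition reaching a set limit, 80% of the first screen's cutoff, at 20 µM in any replicate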;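 further: plate controls were DMSO wells with A3A for no effect and wells lacking A3A enzyme for full effect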
UDG A3A counter – E. coli UDG inhibitors, confirmation, counter-screen for APOBEC3A inhibitor project, biochemical, single concentration, fluorescence, FAM/TAMRA oligo; shares compounds with APOBEC3A inh; UDG counterscreen, FAM/TAMRA uracil oligo fluorescence; inhibition, % at 20 µM; 1,000 tested, under 10 active; AID 504714, 2011; call rule not given here
* = called active by the depositor; ? = inconclusive; · = no result shown.

SMILES	APOBEC3A inh	A3G deaminase	UCH37 DUB inh	JMJD2C inh	A3A conf	UDG A3A counter
COc1ccc(C(=O)NCC(=O)NN=Cc2ccc([N+](=O)[O-])o2)cc1OC	·	·	15	·	·	·
CC(=O)/C(C[N+]1(C)CCCCC1)=N\O	41*	21	·	-2	82*	5
CN(c1ccc(Br)cc1)S(=O)(=O)c1ccc2[nH]cc(C(=O)NCCN3CCOCC3)c(=O)c2c1	42*	6	3	-5	-1	·
NC(=S)NN=Cc1coc2ccc(F)cc2c1=O	·	·	2	·	·	·
O=C(Cn1c2[n+](c3ccc(C(F)(F)F)cc31)CCCCC2)Nc1ccc(Br)cc1	47*	13	2	-22	14*	-3
CC(=O)Nc1ccc(Nc2nnc(-c3ccc(C)c(S(N)(=O)=O)c3)c3ccccc23)cc1	61*	-9	11	-8	-1	-2
CC(=O)Nc1ccc(NC(=O)Cn2cc3c(n2)CCC(C)C3)cc1 (stereo not given)	·	·	-2	11	·	·
CCC1=[N+](C)CCn2c(C)ccc21	64*	27	1	5	76*	4
Cc1nn(-c2ccccc2)c2nc(-c3ccco3)cc(C(=O)O)c12	67*	21	-1	-1	48*	-1
CCOC(=O)C1=C(CCc2ccccc2)NC(=O)NC1c1cccc([N+](=O)[O-])c1 (stereo not given)	-4	-16	5	-21	·	·
COc1ccc(-c2nnc3sc(C4CCCCC4)nn23)cc1OC	49*	16	4	1	30	·
CCN(CC)C(=O)CSc1ncnc2sccc12	-1	-5	0	-2	·	·
Cc1ccc(C(=O)O/N=C\c2ccc(N3CCCCC3)c([N+](=O)[O-])c2)cc1	-4	-5	·	-3	·	·
NC(=O)NN=Cc1cccs1	·	·	3	·	·	·
COc1ccccc1OCC(=O)N1CCN(S(=O)(=O)c2ccc(Cl)cc2)CC1	53*	5	4	·	1	·
CCN(CC)c1ccc(C=NO)cc1	·	·	2	·	·	·
Nc1nc2c(s1)CCCCCCCCCC2	50*	18	2	-6	38*	2
CSc1ccccc1NC(=O)c1noc2c1CCC2	37	16	1	-1	·	·
CC(=O)c1ccc(S(=O)(=O)Nc2cccc(-n3cnnn3)c2)cc1	43*	22	4	20	31	·
COc1ccccc1N=Nc1[nH]c2ccc(C)cc2c1O	66*	6	6	-6	53*	0
CSC1=NCCN1CCOc1ccccc1	65*	16	5	1	55*	-2
CS(=O)(=O)c1ccc2sc(NC(=O)c3cc4ccccc4o3)nc2c1	53*	27	-7	-3	24	·
N#CC1(NC(=O)COc2ccccc2[N+](=O)[O-])CCCCC1	48*	3	-2	5	22	·
C=CCn1c(NC(=O)c2ccc(C)cc2)c(C#N)sc1=N	56*	24	0	-2	71*	1
CCn1c(C)[n+](CCOCC[n+]2c(C)n(CC)c3cc(Cl)c(Cl)cc32)c2cc(Cl)c(Cl)cc21	78*	29	5	1	88*	-2
SMILES	APOBEC3A inh	A3G deaminase	UCH37 DUB inh	JMJD2C inh	A3A conf	UDG A3A counter
COc1ccc(CC(=O)NN=Cc2ccc(C)s2)cc1	·	·	6	·	·	·
Cn1c2ccccc2c2cc(/C=N/NC(=O)c3cc(O)cc(O)c3)ccc21	55*	20	·	4	60*	2
Cc1nc2ccccc2n1CC(O)COCC1CC=CCC1 (stereo not given)	-3	16	-2	6	·	·
CCOc1ccc2ccccc2c1C=NNC(=O)CNC(=O)c1ccccc1F	·	·	-10	·	·	·
C[n+]1ccc(/C=C/c2ccc(Br)cc2)cc1	51*	22	-11	-5	82*	-34
CC[N+](C)(CC)CCC(c1ccccc1)C1CCCCC1 (stereo not given)	48*	10	4	-6	67*	-2
Cc1cccc(Nc2nn3c(=O)c4ccccc4nc3s2)c1	46*	8	-9	?	22*	1
COc1ccc(CCNC(=O)c2ccc([N+](=O)[O-])cc2)cc1	-2	-9	4	12	·	·
COc1ccc(C=NN2C(=N)SCC2=O)cc1	·	·	8	·	·	·
CC(=O)N1CCN(c2ccccc2NC(=O)COc2ccc(Br)cc2)CC1	0	-6	6	-35	·	·
Cc1cc(C)c(NC(=O)CNC(=O)[C@@H]2CCCN2C(=O)c2cccs2)c(C)c1	2	-2	1	-3	·	·
C(=Nc1nc2ccccc2n1Cc1ccccc1)c1cccs1	·	·	5	·	·	·
COc1ccc(-c2n[nH]c(=S)n2Cc2ccco2)cc1	-3	36	4	0	·	·
CCn1c(N=Cc2ccc(OC)cc2O)nc2ccccc21	·	·	0	·	·	·
CCn1c(C)nc2cc(S(=O)(=O)C(F)F)ccc21	6	16	2	1	·	·
CC(=O)Nc1nc(CC(C)C)cc(-c2ccco2)c1C#N	40*	16	-68	4	51*	-3
COc1cccc(C=Nn2c(-c3cc(C)[nH]n3)n[nH]c2=S)c1OC	·	·	2	·	·	·
CC(=O)c1c(COC(=O)c2cccnc2)nc2ccccc2[n+]1[O-]	58*	20	2	-7	76*	0
CN1CCC(N(C)S(=O)(=O)c2ccc(NC(=O)COc3ccc([N+](=O)[O-])cc3)cc2)CC1	50*	9	2	5	52*	-1
COc1ccc(NC(=O)CN(C)CC(=O)N(C)C2(C#N)CCC(C)CC2)cc1 (stereo not given)	44*	9	1	3	33*	3
O=[N+]([O-])c1ccc(CN2CCN(c3ccccc3Cl)CC2)o1	54*	3	4	1	0	·
Nc1cc2c3c(cccc3c1)C(=O)N(CCN1CCCC1)C2=O	·	·	6	8	·	·
CCOC(=O)NN=C(C)/C=C/c1ccccc1	·	·	9	·	·	·
N#CC1(NC(=O)COc2cc(F)ccc2[N+](=O)[O-])CCCCC1	-1	-5	2	4	·	·
